Compounds with a hit are over-represented: about 5.1% of the library has one in this group of screens.
NF-kB neuron act: raises NF-kB expression in human neuronal cells | fold change at 12.5 µM | NF-kB reporter expression; active compounds read high | 1.6% of 190,000 active | AID 1239; in the data active = fold change above about 3.3
APP 5'UTR act: APP 5'UTR luciferase reporter activation; SH-SY5Y APP 5'UTR luciferase reporter, luminescence; zero percent = DMSO vehicle wells; AID 1276; activation, % at 2 µM; 1% of 190,000 active;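 active = activation above a set limit, based on mean plus 3 SD of controls, cut at about 140% in these data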
STAT3 inh: inhibitors of IL-6 induced STAT3 signaling. U3A cells, IL-6 STAT3-luciferase reporter, luminescence; host cell line lacks STAT1. inhibition, % at 5.5 µM. 0.89% of 190,000 active. AID 862;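 active = inhibition above the mean inhibition across all screened compounds plus 3 SD, cut at about 44% in these data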;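 also: 0% = DMSO only wells and 100% = 100 µM nifuroxazide control wells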
STAT3 activator: STAT3 signaling activation; U3A cells, IL-6 STAT3-luciferase reporter, luminescence; 100% = signal with IL-6 EC80 alone; activation (% of control), % at 5.6 µM; 0.91% of 190,000 active;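 active = activation above the screen-wide mean of compound activation plus 3 SD, cut at about 130% in these data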;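 also: 0% = background luminescence of wells with medium and substrate only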
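Material: STAT3-luciferase reporter U3A cells; Probe or stimulus: IL-6 (33 ng/mL); Incubation: compound pre-incubation 1 h before IL-6, then 6 h stimulation at 37 °C; Technique: luminescence from STAT3-driven luciferase reporter; Evaluation: % activation versus median of IL-6-stimulated wells; Controls: IL-6-only high control.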
STAT1 inh: STAT1 signaling inhibition; NIH 3T3 STAT1-luciferase reporter, IFN-gamma, luminescence; inhibition, % at 5.5 µM; 0.35% of 200,000 active;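 active = inhibition above a set limit, the mean inhibition across all tested compounds plus 3 SD, cut at about 34% in these data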;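 also: 0% = IFN-gamma with DMSO and 100% = IFN-gamma with 300 µM nifuroxazide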
STAT1 act: activators of IFN-gamma induced STAT1 signaling; 2.6% of 200,000 active; NIH 3T3 STAT1-luciferase reporter, luminescence; 100% = IFN-gamma alone, no compound; activation (% of control), % at 5.5 µM;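 active = activation above the screen-wide mean activation plus 3 SD, cut at about 130% in these data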;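 also: raw ratio to IFN-gamma control signal so 100% means no change and 0% no light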
Numbers without * were called inactive; nt = no result given.

SMILES | NF-kB neuron act | APP 5'UTR act | STAT3 inh | STAT3 activator | STAT1 inh | STAT1 act
O=C(COC(=O)Cc1c[nH]c2ccccc12)Nc1cccc2ccccc12 | 1.22 | 3.9 | -16.5 | 112.4 | 16.4 | 85.3
COc1ccc(C(=O)CSc2ccc(-c3ccccc3)nn2)cc1 | 1.34 | 8.0 | -0.3 | 96.1 | -0.1 | 100.1
CCCC(=O)Nc1cc(=O)n(C)c(=O)n1C | 1.64 | 35.4 | -13.1 | 118.8 | 5.1 | 95.4
CCCCCn1cnc2sc(CC)cc2c1=O | 2.3 | 66.1 | -6.4 | 107.7 | -48.8 | 143.6*
CN(C)c1ccc(/C=N\NC(=O)c2csnn2)cc1 | 3.39* | 8.9 | 37.4 | 71.8 | -13.8 | 112.4
COc1ccccc1-c1cc(C(=O)NCCc2ccccc2)no1 | 3.75* | 50.6 | 9.2 | 97.9 | -21.5 | 119.9
Cc1ccc2c(Cl)c(C(=O)NCCc3ccccc3)sc2c1 | 2.72 | 110.9 | 17.3 | 86.9 | -40.4 | 136.0*
Cn1ccnc1SCC(=O)Nc1cccc(C(F)(F)F)c1 | 1.51 | 11.0 | 20.1 | 88.2 | -6.2 | 107.1
O=C(NN1C(=O)c2ccccc2NC1c1ccccn1)c1ccccc1 (stereo not drawn) | 1.18 | -12.6 | 0.1 | 99.1 | 3.7 | 96.7
Cc1c(C(=O)N2CCc3ccccc3C2)oc2ccc(S(=O)(=O)N3CCCCCC3)cc12 | 0.65 | 1.3 | -6.0 | 103.0 | -2.6 | 102.4
Cc1cc(C(=O)Cn2nc(C(=O)O)c3ccccc3c2=O)c(C)n1CC(F)(F)F | 1.6 | -7.7 | -10.7 | 111.3 | -44.3 | 142.4*
COc1ccc(C(=O)Nc2ccc(NC(=O)c3cccs3)cc2)cc1Cl | 1.1 | 0.2 | 14.3 | 90.0 | -3.6 | 103.2
N#Cc1cc2c(nc1SCc1nc3ccccc3[nH]1)CCC2 | 1.55 | 248.0* | 15.4 | 91.8 | -30.0 | 127.3
c1ccc(-c2noc(-c3ccccc3-c3ccccc3)n2)cc1 | 1.41 | -13.9 | 18.1 | 89.1 | 4.7 | 95.7
Cc1ccc(NC(=O)c2ccc([N+](=O)[O-])o2)c(C)c1 | 1.98 | 7.1 | 23.3 | 84.7 | -9.3 | 107.5
O=c1c(N=Nc2ccc(O)cc2)c(-c2ccccc2)[nH]n1-c1ccc([N+](=O)[O-])cc1 | 0.92 | -20.1 | 25.6 | 81.8 | 1.4 | 98.3
COc1cccc(-c2nnc(-c3ccco3)o2)c1 | 2.96 | 108.9 | 9.4 | 95.7 | -49.9 | 144.1*
CC(C)(C)CC(=O)Nc1nnc(-c2cccs2)s1 | 2.11 | 37.6 | -10.4 | 111.8 | -43.9 | 140.2*
C/C(=N\OCc1ccc(C#N)cc1)c1ccccc1 | 2.64 | 93.8 | 27.3 | 80.0 | -44.7 | 142.0*
Cc1cccc(NC(=O)c2ccc([N+](=O)[O-])cc2Cl)n1 | 1.15 | 2.1 | 0.2 | 100.6 | 0.3 | 99.8
O=C(CSCc1ccccc1)N/N=C/c1cc2c(cc1Br)OCO2 | 1.1 | -14.2 | 0.8 | 98.6 | 1.4 | 98.7
COc1ccccc1-n1cnc2sc(-c3ccccc3)cc2c1=O | 1.37 | 5.5 | -2.6 | 106.2 | 1.4 | 98.8
Cn1ncc2c1ncn1nc(CCc3ccccc3)nc21 | 3.8* | 29.3 | 4.3 | 102.6 | -46.5 | 142.5*
CCOC(=O)c1sc(=NC(=O)c2ccco2)n(C)c1C | 2.08 | 31.4 | -47.5 | 142.8* | -32.8 | 129.1*
COc1ccc(-c2nn(-c3ccccc3)cc2/C=C/C(=O)N2CCN(c3ccccn3)CC2)cc1 | 1.14 | 1.9 | 6.6 | 95.8 | -11.8 | 109.8
SMILES | NF-kB neuron act | APP 5'UTR act | STAT3 inh | STAT3 activator | STAT1 inh | STAT1 act
Cc1ccc(NC(=O)Nc2ccc3c(c2)OCO3)nc1 | 3.97* | 102.7 | 3.8 | 96.8 | -51.7 | 148.6*
O=C(NC1=NCCS1)c1cc(-c2ccc(-c3ccccc3)cc2)nc2ccccc12 | 1.28 | 67.4 | -11.2 | 105.4 | -38.5 | 135.0*
Cc1nn(-c2ccccc2)c2sc(C(=O)O)cc12 | 1.13 | 20.7 | 4.4 | 101.8 | -0.3 | 100.9
Cc1nc(NC(=O)Nc2ccc(Cl)cc2)sc1C | 1.85 | 101.0 | 17.9 | 93.8 | -47.8 | 142.8*
O=C(CN1CCN(S(=O)(=O)c2ccc(Br)cc2)CC1)N/N=C/c1ccc(Br)s1 | 0.89 | 12.4 | -1.5 | 113.1 | -8.4 | 107.0
Fc1ccc(CSc2nnc(-c3cccs3)o2)cc1 | 2.22 | 24.1 | 3.7 | 99.2 | -20.1 | 117.9
CC(NC(=O)c1cn(C(C)c2ccccc2F)nn1)c1ccncc1 (stereo not drawn) | 1.12 | 6.0 | -1.3 | 107.8 | -3.1 | 101.9
Cn1cccc1C(=O)C(=O)Nc1cccc(Cl)c1Cl | 3.64* | 34.9 | -70.6 | 156.7* | -52.6 | 147.0*
Cc1cc2nc(-c3ccc(SCC(=O)Nc4ccc(S(=O)(=O)NC5CC5)cc4)nc3)[nH]c2cc1C | 5.93* | 131.5 | 12.2 | 91.8 | -52.5 | 146.9*
CCOC(=O)c1cnc(Nc2nc3ccccc3o2)nc1CSC(=S)N(CC)CC | 23.9* | -40.6 | -1.8 | 101.0 | -5.7 | 105.2
Cc1ccc(O)c(C(CC(=O)NC2CCCCC2)c2ccccc2)c1 (stereo not drawn) | 1.05 | 13.4 | 1.2 | 100.1 | 6.2 | 93.3
CCOc1ccc(NC(=O)Nc2ccc(Br)cn2)cc1 | 1.86 | 49.5 | 25.9 | 85.8 | -50.5 | 145.1*
Cc1ccc(-n2ncc3ccccc3c2=O)cc1Cl | 4.88* | 97.0 | 15.7 | 91.0 | -53.2 | 148.0*
Brc1cccc(-c2cnco2)c1 | 1.11 | 19.5 | 7.6 | 97.8 | -7.4 | 104.9
Nc1nc(Nc2ccccc2Br)nc(C(F)(F)F)n1 | 1.39 | 8.6 | 8.8 | 93.0 | -8.0 | 108.4
CCC(C)n1c(SCC(=O)Nc2cc(C(C)(C)C)nn2-c2ccccc2)nc2ccccc2c1=O (stereo not drawn) | 0.46 | 10.2 | 3.9 | 104.3 | 1.2 | 98.9
C/C(=N\NC(=O)c1ccccc1F)c1ccc2c(c1)Nc1ccccc1S2 | 1.38 | 43.5 | -0.9 | 96.6 | -34.7 | 131.6*
CC(C)C(=O)Nc1cccc(-c2cn3ccccc3n2)c1 | 1.99 | -13.5 | -3.4 | 101.9 | -13.8 | 112.3
CCCCNC(=O)COC(=O)c1c2c(nc3ccccc13)/C(=C/c1cccs1)CC2 | 0.7 | 60.0 | 3.5 | 99.4 | 27.5 | 75.8
O=C(Nc1nnc(SCc2ccc(F)cc2)s1)c1ccc2c(c1)C(=O)N(c1ccccc1Cl)C2=O | nt | 8.4 | 8.6 | 96.9 | -2.4 | 100.5
CCOc1ccc(/C=N/OCC(=O)NCc2ccco2)cc1 | 1.11 | 4.5 | 5.5 | 102.0 | -0.8 | 99.5
CO/N=C\CC(=O)Nc1ccc(Oc2ccccc2)cc1 | 1.22 | -68.5 | -8.3 | 107.7 | 0.7 | 97.0
COC(=O)c1ccccc1NC(=O)c1cccc(NC(=O)C(C)C)c1 | 0.73 | 17.9 | 30.3 | 77.4 | -3.6 | 101.5
c1ccc2oc(-c3csc(NCC4CCCO4)n3)cc2c1 (stereo not drawn) | 9.07* | 168.8* | 26.6 | 81.1 | -51.8 | 147.7*
COc1ccc(C(=O)Nn2c(SCC(=O)N3CCC(C)CC3)nc3ccccc3c2=O)cc1 | 0.82 | 31.1 | 88.3* | 31.4 | 63.9* | 42.5
O=C(N/N=C/c1ccccn1)c1cc(C2CC2)[nH]n1 | 1.8 | 5.8 | 2.1 | 100.2 | -26.8 | 125.8
COc1ccc(NC2=Nc3ccccc3CC2)cc1 | 3.72* | 102.3 | -19.2 | 122.4 | -32.6 | 132.1*
Cc1cc(=O)oc(C)c1C(=O)OCC(=O)c1ccc(Cl)cc1 | 1.26 | 9.8 | 32.3 | 74.8 | 8.6 | 92.2
